Results taken from ChEMBL document CHEMBL5058577, “EUbOPEN Chemogenomics Library 2 (Multiplex)” (2022).

Tested on: U2OS
Assay: Multiplex assay against U2OS
Format: toxicity, cell-based
Details: human
In short: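 Values for tubulin, mitochondrial-mass and membrane-permeability phenotypes are per cents of cells with healthy nuclei. These cells were identified by CellPathfinder machine-learning gating of live cells that had been stained at seeding with Hoechst33342, BioTracker Green Microtubule Cytoskeleton Dye, MitoTracker Red and Annexin V Alexa Fluor 680 and imaged on a CQ1 microscope at 37°C and 5% CO2 after compound addition. The gating first set Hoechst high-intensity objects apart from normal cells, then split normal cells into healthy, pyknosed or fragmented nuclei, and pyknosed cells into mitotic or apoptotic.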

[1] = 12 h, 1 µM, compound concentration 1 uM, replicate 1
[2] = 12 h, 1 µM, compound concentration 1 uM, replicate 2
[3] = 12 h, 10 µM, compound concentration 10 uM, replicate 1
[4] = 12 h, 10 µM, compound concentration 10 uM, replicate 2
[5] = 24 h, 1 µM, compound concentration 1 uM, replicate 1
[6] = 24 h, 1 µM, compound concentration 1 uM, replicate 2
[7] = 24 h, 10 µM, compound concentration 10 uM, replicate 1
[8] = 24 h, 10 µM, compound concentration 10 uM, replicate 2
[9] = 48 h, 1 µM, compound concentration 1 uM, replicate 1
[10] = 48 h, 1 µM, compound concentration 1 uM, replicate 2
[11] = 48 h, 10 µM, compound concentration 10 uM, replicate 1
[12] = 48 h, 10 µM, compound concentration 10 uM, replicate 2

COc1cc(C(=O)N2CC[C@@H](O)[C@@H](N)C2)cc2nc(-c3cc4ccccc4n3CC3CC3)n(C)c12.Cl
Population Apoptotic (%) [1]: 50% | Population Fragmented Nuclei (%) [1]: 32% | Population Healthy Nuclei (%) [1]: 53% | Population Hoechst High Intensity Objects (%) [1]: 4% | Population Membrane Permeable-Phenotype (%) [1]: 38% | Population Mitochondria Different-Phenotype (%) [1]: 16% | Population Mitotic Cells (%) [1]: 50% | Population Normal (%) [1]: 95% | Population Pyknosed Nuclei (%) [1]: 14% | Population Tubulin-Different-Phenotype (%) [1]: 29% | Total Cell Count [1]: 223 | Population Apoptotic (%) [2]: 75% | Population Fragmented Nuclei (%) [2]: 15% | Population Healthy Nuclei (%) [2]: 75% | Population Hoechst High Intensity Objects (%) [2]: 1% | Population Membrane Permeable-Phenotype (%) [2]: 20% | Population Mitochondria Different-Phenotype (%) [2]: 18% | Population Mitotic Cells (%) [2]: 25% | Population Normal (%) [2]: 98% | Population Pyknosed Nuclei (%) [2]: 8% | Population Tubulin-Different-Phenotype (%) [2]: 15% | Total Cell Count [2]: 92 | Population Apoptotic (%) [3]: 68% | Population Fragmented Nuclei (%) [3]: 23% | Population Healthy Nuclei (%) [3]: 38% | Population Hoechst High Intensity Objects (%) [3]: 6% | Population Membrane Permeable-Phenotype (%) [3]: 75% | Population Mitochondria Different-Phenotype (%) [3]: 88% | Population Mitotic Cells (%) [3]: 31% | Population Normal (%) [3]: 93% | Population Pyknosed Nuclei (%) [3]: 37% | Population Tubulin-Different-Phenotype (%) [3]: 96% | Total Cell Count [3]: 208 | Population Apoptotic (%) [4]: 56% | Population Fragmented Nuclei (%) [4]: 16% | Population Healthy Nuclei (%) [4]: 61% | Population Hoechst High Intensity Objects (%) [4]: 5% | Population Membrane Permeable-Phenotype (%) [4]: 79% | Population Mitochondria Different-Phenotype (%) [4]: 91% | Population Mitotic Cells (%) [4]: 44% | Population Normal (%) [4]: 94% | Population Pyknosed Nuclei (%) [4]: 22% | Population Tubulin-Different-Phenotype (%) [4]: 94% | Total Cell Count [4]: 120 | Population Apoptotic (%) [5]: 78% | Population Fragmented Nuclei (%) [5]: 28% | Population Healthy Nuclei (%) [5]: 54% | Population Hoechst High Intensity Objects (%) [5]: 3% | Population Membrane Permeable-Phenotype (%) [5]: 19% | Population Mitochondria Different-Phenotype (%) [5]: 14% | Population Mitotic Cells (%) [5]: 21% | Population Normal (%) [5]: 96% | Population Pyknosed Nuclei (%) [5]: 17% | Population Tubulin-Different-Phenotype (%) [5]: 12% | Total Cell Count [5]: 243 | Population Apoptotic (%) [6]: 75% | Population Fragmented Nuclei (%) [6]: 18% | Population Healthy Nuclei (%) [6]: 69% | Population Hoechst High Intensity Objects (%) [6]: 2% | Population Membrane Permeable-Phenotype (%) [6]: 17% | Population Mitochondria Different-Phenotype (%) [6]: 18% | Population Mitotic Cells (%) [6]: 25% | Population Normal (%) [6]: 97% | Population Pyknosed Nuclei (%) [6]: 11% | Population Tubulin-Different-Phenotype (%) [6]: 17% | Total Cell Count [6]: 109 | Population Apoptotic (%) [7]: 84% | Population Fragmented Nuclei (%) [7]: 25% | Population Healthy Nuclei (%) [7]: 35% | Population Hoechst High Intensity Objects (%) [7]: 4% | Population Membrane Permeable-Phenotype (%) [7]: 57% | Population Mitochondria Different-Phenotype (%) [7]: 88% | Population Mitotic Cells (%) [7]: 15% | Population Normal (%) [7]: 95% | Population Pyknosed Nuclei (%) [7]: 38% | Population Tubulin-Different-Phenotype (%) [7]: 78% | Total Cell Count [7]: 222 | Population Apoptotic (%) [8]: 71% | Population Fragmented Nuclei (%) [8]: 26% | Population Healthy Nuclei (%) [8]: 48% | Population Membrane Permeable-Phenotype (%) [8]: 50% | Population Mitochondria Different-Phenotype (%) [8]: 85% | Population Mitotic Cells (%) [8]: 28% | Population Pyknosed Nuclei (%) [8]: 25% | Population Tubulin-Different-Phenotype (%) [8]: 90% | Total Cell Count [8]: 133 | Population Apoptotic (%) [9]: 82% | Population Fragmented Nuclei (%) [9]: 23% | Population Healthy Nuclei (%) [9]: 61% | Population Hoechst High Intensity Objects (%) [9]: 2% | Population Membrane Permeable-Phenotype (%) [9]: 9% | Population Mitochondria Different-Phenotype (%) [9]: 5% | Population Mitotic Cells (%) [9]: 17% | Population Normal (%) [9]: 97% | Population Pyknosed Nuclei (%) [9]: 15% | Population Tubulin-Different-Phenotype (%) [9]: 5% | Total Cell Count [9]: 304 | Population Apoptotic (%) [10]: 76% | Population Membrane Permeable-Phenotype (%) [10]: 17% | Population Mitochondria Different-Phenotype (%) [10]: 11% | Population Mitotic Cells (%) [10]: 23% | Population Pyknosed Nuclei (%) [10]: 14% | Population Tubulin-Different-Phenotype (%) [10]: 12% | Total Cell Count [10]: 149 | Population Apoptotic (%) [11]: 88% | Population Fragmented Nuclei (%) [11]: 29% | Population Healthy Nuclei (%) [11]: 35% | Population Hoechst High Intensity Objects (%) [11]: 12% | Population Membrane Permeable-Phenotype (%) [11]: 47% | Population Mitochondria Different-Phenotype (%) [11]: 65% | Population Mitotic Cells (%) [11]: 11% | Population Normal (%) [11]: 87% | Population Pyknosed Nuclei (%) [11]: 35% | Population Tubulin-Different-Phenotype (%) [11]: 62% | Total Cell Count [11]: 232 | Population Apoptotic (%) [12]: 92% | Population Fragmented Nuclei (%) [12]: 30% | Population Hoechst High Intensity Objects (%) [12]: 6% | Population Mitochondria Different-Phenotype (%) [12]: 84% | Population Mitotic Cells (%) [12]: 7% | Population Normal (%) [12]: 93% | Population Pyknosed Nuclei (%) [12]: 34% | Population Tubulin-Different-Phenotype (%) [12]: 75% | Total Cell Count [12]: 131
